Results from paper PMC6988732 (The Biochemical journal, 2013).

Assays:
Assay type in all cases: cell-based
[1] = biological target: GFP–PKCθ T243A (Mus musculus, UniProt Q02111, T243A); assay: Confocal translocation in living LNCaP cells
In short: (§1)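 Mouse full-length PKCθ (wild-type or C1B point mutant) carrying a C-terminal EGFP tag via a GGNSGG spacer, transfected into LNCaP prostate cancer cells. Living cells were exposed to PMA and imaged by confocal microscopy over a time course. Membrane/cytoplasm intensity ratios were quantified from the images; means ± S.E.M., with images typical of three to four independent experiments.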

[2] = biological target: full-length PKCθ L255G (Mus musculus, UniProt Q02111, L255G); assay: Membrane translocation in HEK-293 cells; settings: 50 nM PMA, 2 h
full-length PKCθ L255G, sequence (Q02111 whole entry L255G): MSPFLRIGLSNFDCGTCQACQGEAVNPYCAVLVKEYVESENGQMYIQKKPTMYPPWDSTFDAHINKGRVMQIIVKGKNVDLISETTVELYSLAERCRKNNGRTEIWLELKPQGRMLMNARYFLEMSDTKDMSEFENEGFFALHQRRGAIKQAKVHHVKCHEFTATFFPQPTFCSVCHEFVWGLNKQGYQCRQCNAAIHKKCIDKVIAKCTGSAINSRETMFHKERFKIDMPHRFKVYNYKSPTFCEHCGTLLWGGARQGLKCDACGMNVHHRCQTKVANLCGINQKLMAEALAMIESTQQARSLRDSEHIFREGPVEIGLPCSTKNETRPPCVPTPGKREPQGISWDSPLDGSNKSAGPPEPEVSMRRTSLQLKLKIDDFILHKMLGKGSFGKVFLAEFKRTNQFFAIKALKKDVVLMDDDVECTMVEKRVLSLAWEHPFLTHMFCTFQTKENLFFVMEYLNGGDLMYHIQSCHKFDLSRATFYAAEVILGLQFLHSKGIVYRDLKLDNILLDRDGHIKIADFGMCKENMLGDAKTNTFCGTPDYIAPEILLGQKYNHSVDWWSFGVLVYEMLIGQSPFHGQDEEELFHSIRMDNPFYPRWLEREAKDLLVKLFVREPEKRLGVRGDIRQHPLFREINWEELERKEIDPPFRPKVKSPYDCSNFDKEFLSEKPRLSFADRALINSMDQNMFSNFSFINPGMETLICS

[3] = biological target: GFP–PKCθ Q258G (Mus musculus, UniProt Q02111, Q258G); assay: Confocal translocation in living LNCaP cells
GFP–PKCθ Q258G, sequence (Q02111 whole entry Q258G): as the sequence (Q02111 whole entry L255G) above, with G255L, Q258G counted along it
In short: as §1

[4] = biological target: full-length PKCθ Q258G (Mus musculus, UniProt Q02111, Q258G); assay: Membrane translocation in HEK-293 cells; settings: 50 nM PMA, 2 h
full-length PKCθ Q258G, sequence (Q02111 whole entry Q258G): as the sequence (Q02111 whole entry L255G) above, with G255L, Q258G counted along it

[5] = biological target: full-length PKCθ T243A (Mus musculus, UniProt Q02111, T243A); assay: Membrane translocation in HEK-293 cells; settings: 50 nM PMA, 2 h
full-length PKCθ T243A, sequence (Q02111 whole entry T243A): as the sequence (Q02111 whole entry L255G) above, with T243A, G255L counted along it

[6] = biological target: full-length PKCθ Y239A (Mus musculus, UniProt Q02111, Y239A); assay: Membrane translocation in HEK-293 cells; settings: 50 nM PMA, 2 h
full-length PKCθ Y239A, sequence (Q02111 whole entry Y239A): as the sequence (Q02111 whole entry L255G) above, with Y239A, G255L counted along it

[7] = biological target: GFP–PKCθ L255G (Mus musculus, UniProt Q02111, L255G); assay: Confocal translocation in living LNCaP cells
GFP–PKCθ L255G, sequence (Q02111 whole entry L255G): as the sequence (Q02111 whole entry L255G) above
In short: as §1

[8] = biological target: GFP–PKCθ wild-type (Mus musculus, UniProt Q02111); assay: Confocal translocation in living LNCaP cells
GFP–PKCθ wild-type, sequence (Q02111 whole entry): as the sequence (Q02111 whole entry L255G) above, with G255L counted along it
In short: as §1

[9] = biological target: full-length PKCθ W253G (Mus musculus, UniProt Q02111, W253G); assay: Membrane translocation in HEK-293 cells; settings: 50 nM PMA, 2 h
full-length PKCθ W253G, sequence (Q02111 whole entry W253G): as the sequence (Q02111 whole entry L255G) above, with W253G, G255L counted along it

[10] = biological target: GFP–PKCθ Y239A (Mus musculus, UniProt Q02111, Y239A); assay: Confocal translocation in living LNCaP cells
GFP–PKCθ Y239A, sequence (Q02111 whole entry Y239A): as the sequence (Q02111 whole entry L255G) above, with Y239A, G255L counted along it
In short: as §1

[11] = biological target: GFP–PKCθ W253G (Mus musculus, UniProt Q02111, W253G); assay: Confocal translocation in living LNCaP cells
GFP–PKCθ W253G, sequence (Q02111 whole entry W253G): as the sequence (Q02111 whole entry L255G) above, with W253G, G255L counted along it
In short: as §1

[12] = 100 nM PMA (second block, r6-r8), 5 min
[13] = 100 nM PMA (second block, r6-r8), 10 min
[14] = 100 nM PMA (second block, r6-r8), 20 min
[15] = 100 nM PMA as printed (first block, r3-r5), 5 min
[16] = 100 nM PMA as printed (first block, r3-r5), 10 min
[17] = 100 nM PMA as printed (first block, r3-r5), 20 min

GFP–PKCθ T243A, sequence (Q02111 whole entry T243A): as the sequence (Q02111 whole entry L255G) above, with T243A, G255L counted along it

## CCCCCCCCCCCCCC(=O)O[C@@H]1[C@@H](C)[C@@]2(O)[C@@H](C=C(CO)C[C@]3(O)C(=O)C(C)=C[C@@H]23)[C@@H]2C(C)(C)[C@]12OC(C)=O [PMA]
[1]; 10 nM PMA, 5 min
  Membrane/cytoplasmic intensity ratio, PKCθ T243A: 1.0 ± 0.0
[1]; 10 nM PMA, 10 min
  Membrane/cytoplasmic intensity ratio, PKCθ T243A: 1.3 ± 0.2
[1]; 10 nM PMA, 20 min
  Membrane/cytoplasmic intensity ratio, PKCθ T243A: 1.7 ± 0.1
[1]; 100 nM PMA
  time by which translocation was largely complete: ≤ 5 min
[1]; [12]
  Membrane/cytoplasmic intensity ratio, PKCθ T243A: 3.6 ± 1.1
[1]; [13]
  Membrane/cytoplasmic intensity ratio, PKCθ T243A: 3.7 ± 0.8
[1]; [14]
  Membrane/cytoplasmic intensity ratio, PKCθ T243A: 3.1 ± 0.6
[1]; [15]
  Membrane/cytoplasmic intensity ratio, PKCθ T243A: 10.3 ± 1.9
[1]; [16]
  Membrane/cytoplasmic intensity ratio, PKCθ T243A: 9.9 ± 1.5
[1]; [17]
  Membrane/cytoplasmic intensity ratio, PKCθ T243A: 7.4 ± 1.5
[2]
  reduction in membrane translocation compared with the wild-type: 19.4%
[3]; 10 nM PMA, 5 min
  Membrane/cytoplasmic intensity ratio, PKCθ Q258G: 1.2 ± 0.1
[3]; 10 nM PMA, 10 min
  Membrane/cytoplasmic intensity ratio, PKCθ Q258G: 1.1 ± 0.1
[3]; 10 nM PMA, 20 min
  Membrane/cytoplasmic intensity ratio, PKCθ Q258G: 1.1 ± 0.0
[3]; [12]
  Membrane/cytoplasmic intensity ratio, PKCθ Q258G: 1.0 ± 0.0
[3]; [13]
  Membrane/cytoplasmic intensity ratio, PKCθ Q258G: 1.1 ± 0.0
[3]; [14]
  Membrane/cytoplasmic intensity ratio, PKCθ Q258G: 1.1 ± 0.0
[3]; [15]
  Membrane/cytoplasmic intensity ratio, PKCθ Q258G: 1.2 ± 0.1
[3]; [16]
  Membrane/cytoplasmic intensity ratio, PKCθ Q258G: 2.0 ± 0.3
[3]; [17]
  Membrane/cytoplasmic intensity ratio, PKCθ Q258G: 2.1 ± 0.4
[3]; 100 nM PMA, by 20 min
  plasma membrane translocation response: little response
[3]; 1000 nM PMA, later times
  plasma membrane translocation response: partial translocation
[4]
  reduction in membrane translocation compared with the wild-type: 21.6%
[5]
  reduction in membrane translocation compared with the wild-type: 12.5%
[6]
  reduction in membrane translocation compared with the wild-type: 17.1%
[7]; 10 nM PMA, 5 min
  Membrane/cytoplasmic intensity ratio, PKCθ L255G: 1.1 ± 0.1
[7]; 10 nM PMA, 10 min
  Membrane/cytoplasmic intensity ratio, PKCθ L255G: 1.1 ± 0.1
[7]; 10 nM PMA, 20 min
  Membrane/cytoplasmic intensity ratio, PKCθ L255G: 1.1 ± 0.0
[7]; [12]
  Membrane/cytoplasmic intensity ratio, PKCθ L255G: 1.3 ± 0.1
[7]; [13]
  Membrane/cytoplasmic intensity ratio, PKCθ L255G: 1.6 ± 0.2
[7]; [14]
  Membrane/cytoplasmic intensity ratio, PKCθ L255G: 2.3 ± 0.4
[7]; [15]
  Membrane/cytoplasmic intensity ratio, PKCθ L255G: 4.8 ± 1.5
[7]; [16]
  Membrane/cytoplasmic intensity ratio, PKCθ L255G: 6.0 ± 1.2
[7]; [17]
  Membrane/cytoplasmic intensity ratio, PKCθ L255G: 7.2 ± 1.9
[8]; 10 nM PMA, 5 min
  Membrane/cytoplasmic intensity ratio, PKCθ WT: 1.0 ± 0.1
[8]; 10 nM PMA, 10 min
  Membrane/cytoplasmic intensity ratio, PKCθ WT: 1.0 ± 0.1
[8]; 10 nM PMA, 20 min
  Membrane/cytoplasmic intensity ratio, PKCθ WT: 1.2 ± 0.4
[8]; 100 nM PMA
  time to marked translocation to the plasma membrane: ≤ 2 min
[8]; [12]
  Membrane/cytoplasmic intensity ratio, PKCθ WT: 8.1 ± 1.2
[8]; [13]
  Membrane/cytoplasmic intensity ratio, PKCθ WT: 6.5 ± 0.7
[8]; [14]
  Membrane/cytoplasmic intensity ratio, PKCθ WT: 5.4 ± 0.5
[8]; [15]
  Membrane/cytoplasmic intensity ratio, PKCθ WT: 14.5 ± 2.2
[8]; [16]
  Membrane/cytoplasmic intensity ratio, PKCθ WT: 11.3 ± 2.1
[8]; [17]
  Membrane/cytoplasmic intensity ratio, PKCθ WT: 12.1 ± 2.2
[9]
  reduction in membrane translocation compared with the wild-type: 14.8%
[10]; 10 nM PMA, 5 min
  Membrane/cytoplasmic intensity ratio, PKCθ Y239A: 1.1 ± 0.0
[10]; 10 nM PMA, 10 min
  Membrane/cytoplasmic intensity ratio, PKCθ Y239A: 1.1 ± 0.1
[10]; 10 nM PMA, 20 min
  Membrane/cytoplasmic intensity ratio, PKCθ Y239A: 1.0 ± 0.0
[10]; [12]
  Membrane/cytoplasmic intensity ratio, PKCθ Y239A: 1.7 ± 0.4
[10]; [13]
  Membrane/cytoplasmic intensity ratio, PKCθ Y239A: 2.3 ± 0.8
[10]; [14]
  Membrane/cytoplasmic intensity ratio, PKCθ Y239A: 2.3 ± 0.5
[10]; [15]
  Membrane/cytoplasmic intensity ratio, PKCθ Y239A: 3.8 ± 1.8
[10]; [16]
  Membrane/cytoplasmic intensity ratio, PKCθ Y239A: 4.2 ± 1.6
[10]; [17]
  Membrane/cytoplasmic intensity ratio, PKCθ Y239A: 5 ± 0.4
[11]; 10 nM PMA, 5 min
  Membrane/cytoplasmic intensity ratio, PKCθ W253G: 1.0 ± 0.1
[11]; 10 nM PMA, 10 min
  Membrane/cytoplasmic intensity ratio, PKCθ W253G: 1.1 ± 0.1
[11]; 10 nM PMA, 20 min
  Membrane/cytoplasmic intensity ratio, PKCθ W253G: 1.2 ± 0.2
[11]; [12]
  Membrane/cytoplasmic intensity ratio, PKCθ W253G: 1.9 ± 0.4
[11]; [13]
  Membrane/cytoplasmic intensity ratio, PKCθ W253G: 3.0 ± 0.7
[11]; [14]
  Membrane/cytoplasmic intensity ratio, PKCθ W253G: 2.6 ± 0.6
[11]; [15]
  Membrane/cytoplasmic intensity ratio, PKCθ W253G: 11.4 ± 3.6
[11]; [16]
  Membrane/cytoplasmic intensity ratio, PKCθ W253G: 12.7 ± 3.9
[11]; [17]
  Membrane/cytoplasmic intensity ratio, PKCθ W253G: 13.2 ± 5.0
